zVAD death inh: L929 zVAD cell death inhibition; 220,000 compounds, 0.38% hits; L929 zVAD necroptosis rescue, ATP luminescence, 24 h; with zVAD 60 µM; viability rescue, % at 10 µM;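 active = activation, scaled between plate controls, above about 75%, limit read from the data; inactive = activation under that limit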;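 note: 0% = zVAD with DMSO and 100% = DMSO alone without zVAD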
Mdm2 ligase inh: inhibitors of human Mdm2 E3 ubiquitin ligase. Q00987. cell-based MDM2 ubiquitination luciferase reporter, 2 h; 0 = plate control, 100 = twice control, blank-subtracted. signal enhancement, % at 5 µM. 210,000 compounds, 0.11% hits. AID 1230;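 active = signal enhancement of 30% or more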;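 note: luminescence tracks abundance of the self-degrading MDM2-luciferase fusion protein; higher signal means inhibition of MDM2 E3 ligase activity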
Target sequence (Q00987 whole entry, looked up, the tested form may be a part): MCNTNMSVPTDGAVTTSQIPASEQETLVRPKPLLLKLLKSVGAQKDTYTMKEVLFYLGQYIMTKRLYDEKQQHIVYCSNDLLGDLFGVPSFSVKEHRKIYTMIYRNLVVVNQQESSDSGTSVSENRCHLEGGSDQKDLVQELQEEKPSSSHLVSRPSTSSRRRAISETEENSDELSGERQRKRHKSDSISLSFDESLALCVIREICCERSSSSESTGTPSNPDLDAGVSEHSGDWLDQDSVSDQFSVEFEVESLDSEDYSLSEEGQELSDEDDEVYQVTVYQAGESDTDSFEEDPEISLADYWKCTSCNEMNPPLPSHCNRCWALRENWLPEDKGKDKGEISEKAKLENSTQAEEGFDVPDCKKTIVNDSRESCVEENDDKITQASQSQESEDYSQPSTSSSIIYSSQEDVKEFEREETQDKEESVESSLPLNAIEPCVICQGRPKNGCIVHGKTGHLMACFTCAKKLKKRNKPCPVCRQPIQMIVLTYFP
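Test system: stable mammalian line carrying autodegrading MDM2–luciferase fusion reporter; quantity: 2000 cells in each well; times: 4 h cell settling then 2 h compound exposure, 37 °C; detection: luminescence with SteadyLite reagent, 15 min at room temperature; evaluation: percent signal gain over controls, blank-subtracted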
TNF necrop inh: inhibitors of TNF-alpha induced necroptosis in Jurkat FADD-/- cells | AID 463075 | 220,000 compounds, 0.068% hits | activation (protection from cell death), % at 10 µM | Jurkat FADD-/- TNF necroptosis rescue, ATP luminescence, 24 h; 0 = TNF only, 100 = no-TNF cells;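 active = activation, meaning protection from cell death, of at least 50% relative to plate controls; inactive = activation below 50%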;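 note: necroptosis triggered by 40 ng/mL TNF-alpha added together with compound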
E-sel TNF inh: TNF alpha driven E-selectin expression inhibition; 120,000 compounds, 0.71% hits; inhibition, % at 2 µM; AID 1246; HUVEC TNFa-induced E-selectin immunofluorescence, high content;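 active = inhibition above the batch mean plus 3 SD, and confirmed as a hit on visual image review, cut at about 43% in these data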;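 note: 0% = TNF-stimulated DMSO wells and 100% = unstimulated control wells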
HSV replic up: HSV replication enhancement | 220,000 compounds, 0.005% hits | maximum fold increase | HSV replication augmentation in cells, fold increase; in the data active = maximum fold increase above about 1.5; tested in PC3 cells
Active calls of the source: *; i = inactive; . = no result shown. A selection: hits, their analogues and other compounds. The true share with any hit is near 0.89%.

SMILES	zVAD death inh	Mdm2 ligase inh	TNF necrop inh	E-sel TNF inh	HSV replic up
CC(=O)CSc1ccc(-c2nc3cc(C)c(C)cc3[nH]2)cn1	3	-89	4	.	i
COc1ccccc1CNC(=O)Cn1nnc(-c2ccncc2)n1	86*	4	1	-8	i
S=C(NCCc1ccccc1)Nc1ccc(Br)cn1	-1	-12	-2	.	i
O=C(Nc1cccc(C(F)(F)F)c1)c1cc(S(=O)(=O)N2CCCCC2)ccc1N1CCOCC1	1	38*	5	-30	i
Cc1cc([N+](=O)[O-])nn1CC(=O)Nc1sc2c(c1C(N)=O)CCCC2	12	2	0	80*	i
Cc1ccn2cc(CCNS(=O)(=O)c3ccc(F)c(C(F)(F)F)c3)nc2c1	0	-8	0	89*	i
Cc1ccc(CC2SC(=O)NC2=O)cc1Cl (configuration not stated)	84*	-13	20	-19	i
CCCOc1ccc(C(=O)NCC(c2cccs2)N(C)C)cc1 (configuration not stated)	.	5	1	94*	i
CCCCC(CC)C(=O)Nc1ncc([N+](=O)[O-])s1 (configuration not stated)	10	-14	0	9	i
COc1ccccc1N1CCN(C(c2ccc(F)cc2)c2nnnn2C(C)C)CC1 (configuration not stated)	-1	-2	3	-7	i
Cc1cc(NC(=O)C2COc3ccccc3O2)no1 (configuration not stated)	48	-19	90*	1	i
Cc1ccc(NC(=S)N(CCCN2CCC(C)CC2)Cc2ccco2)cc1C	0	-12	2	.	i
CNC(=S)N=Nc1c(O)[nH]c2ccc(C(C)C)cc12	0	-9	-1	68*	i
CCOC(=O)c1ccc(NC(=S)NCC(O)c2ccccc2)cc1 (configuration not stated)	1	-6	-1	73*	.
CCOc1ccc(C(=O)NCC(c2cccs2)N(C)C)cc1OCC (configuration not stated)	1	-15	2	.	i
O=c1[nH]nc(N2CCOCC2)c(=O)[nH]1	0	-11	1	.	i
COc1ccc(CNC(=O)COC(=O)CCc2nc3ccccc3c(=O)[nH]2)cc1	2	4	0	.	i
Clc1ccccc1OCc1nc(-c2ccncc2)no1	0	-2	2	22	i
Cc1ccc(N2C(=O)C3C4C=CC(CNC(=S)Nc5ccc(F)cc5)(O4)C3C2=O)cc1 (configuration not stated)	-1	-7	0	68*	i
Cc1ccc2cccc(Oc3ncnc4scc(-c5ccccc5)c34)c2n1	-1	-12	2	19	i
CCN1C(=O)/C(=C\c2cn(-c3ccccc3)nc2-c2cccnc2)SC1=S	1	-12	-1	83*	i
CN(C)S(=O)(=O)c1ccc(NS(=O)(=O)/C=C/c2ccccc2)cc1	1	-11	-1	99*	i
O=c1[nH]c2cc(NCCO)c([N+](=O)[O-])cc2[nH]1	9	-6	-1	73*	i
CCOC(=O)c1c(C)[nH]c(C(=O)OCCOc2ccc(Cl)cc2)c1C	1	.	1	.	i
N#C/C(=C\c1ccccc1OCc1ccc(C(=O)O)cc1)C(=O)Nc1ccc(O)cc1	1	-24	1	-6	i
SMILES	zVAD death inh	Mdm2 ligase inh	TNF necrop inh	E-sel TNF inh	HSV replic up
O=C(NC(=S)Nc1cc(C(F)(F)F)ccc1N1CCOCC1)c1ccco1	-1	-23	2	.	i
CCOc1cc(C=O)ccc1OCC(N)=O	24	-10	0	.	i
O=C(O)C(c1ccccc1)C(c1ccccc1)c1ccccc1 (configuration not stated)	2	-9	0	.	.
CCNC(=O)NCc1c(C)c(C)n(Cc2ccccc2)c1-n1cccc1	-2	0	-1	-35	i
Cc1cc(C)cc(NC(=O)c2ccc([N+](=O)[O-])o2)c1	37	-25	-14	76*	i
N#Cc1ccc(-c2cccnc2)nc1SCc1ccc(Cl)c(Cl)c1	0	-10	2	67*	i
CCOc1ccc(NCc2nc3ccccc3n2CCOc2ccccc2)cc1	0	-8	-1	92*	i
COc1cccc(NC(=S)/C(=C(\[O-])c2ccc([N+](=O)[O-])cc2)[n+]2ccccc2)c1	0	-2	0	-19	i

High-throughput results deposited in PubChem by several laboratories.
